According to ChEMBL document CHEMBL5678818, “Discovery of potent SOS1 inhibitors that block RAS activation via disruption of the RAS-SOS1 interaction” (Proc Natl Acad Sci U S A, 2019):
The source made the active and inactive calls. The calls are words filed in the database; no cut-off is given here.

Experiments:
[1] = system: Receptor-type tyrosine-protein kinase FLT3 (Homo sapiens), P36888 [UNDEFINED MUTATION]; test: Inhibition of FLT3 ITD/F691L mutant (unknown origin) assessed as residual activity at 1000 nM by KINOMEscan analysis relative to control
[2] = molecular target: 1-phosphatidylinositol 3-phosphate 5-kinase (Homo sapiens) (UniProt Q9Y2I7); test: Inhibition of PIKFYVE (unknown origin) assessed as residual activity at 1000 nM by KINOMEscan analysis relative to control
[3] = molecular target: Serine/threonine-protein kinase SIK3 (Homo sapiens) (UniProt Q9Y2K2); test: Inhibition of QSK (unknown origin) assessed as residual activity at 100 nM by KINOMEscan analysis relative to control
[4] = molecular target: Casein kinase I isoform gamma-3 (Homo sapiens) (UniProt Q9Y6M4); test: Inhibition of CSNK1G3 (unknown origin) assessed as residual activity at 100 nM by KINOMEscan analysis relative to control
[5] = molecular target: Fibroblast growth factor receptor 2 (Homo sapiens) (UniProt P21802); test: Inhibition of FGFR2 (unknown origin) assessed as residual activity at 100 nM by KINOMEscan analysis relative to control
[6] = molecular target: Serine/threonine-protein kinase 10 (Homo sapiens) (UniProt O94804); test: Inhibition of LOK (unknown origin) assessed as residual activity at 100 nM by KINOMEscan analysis relative to control
[7] = molecular target: Dual specificity protein kinase CLK4 (Homo sapiens) (UniProt Q9HAZ1); test: Inhibition of CLK4 (unknown origin) assessed as residual activity at 100 nM by KINOMEscan analysis relative to control
[8] = molecular target: T1, Phosphatidylinositol 5-phosphate 4-kinase type-2 beta (Homo sapiens) (UniProt P78356); test: Inhibition of PIP5K2B (unknown origin) assessed as residual activity at 100 nM by KINOMEscan analysis relative to control
T1 sequence (whole entry): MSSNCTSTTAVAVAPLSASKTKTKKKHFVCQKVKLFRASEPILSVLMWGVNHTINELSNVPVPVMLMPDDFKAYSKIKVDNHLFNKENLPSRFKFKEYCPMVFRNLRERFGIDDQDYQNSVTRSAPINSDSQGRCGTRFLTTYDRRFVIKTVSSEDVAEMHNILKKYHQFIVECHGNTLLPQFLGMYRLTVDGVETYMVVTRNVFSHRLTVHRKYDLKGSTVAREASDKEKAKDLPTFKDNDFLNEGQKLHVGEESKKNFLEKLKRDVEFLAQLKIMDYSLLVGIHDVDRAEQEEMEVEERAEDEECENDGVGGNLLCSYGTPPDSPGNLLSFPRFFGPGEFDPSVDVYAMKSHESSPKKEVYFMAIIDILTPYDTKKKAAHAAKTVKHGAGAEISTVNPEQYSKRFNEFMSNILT

[9] = molecular target: Cyclin-dependent kinase 14 (Homo sapiens) (UniProt O94921); test: Inhibition of PFTK1 (unknown origin) assessed as residual activity at 100 nM by KINOMEscan analysis relative to control
[10] = system: Tyrosine-protein kinase ABL1 (Homo sapiens), P00519 [F317I]; test: Inhibition of nonphosphorylated ABL1 F317I mutant (unknown origin) assessed as residual activity at 100 nM by KINOMEscan analysis relative to control
[11] = system: Epidermal growth factor receptor (Homo sapiens), P00533 [UNDEFINED MUTATION]; test: Inhibition of EGFR L747-S752del/P753S mutant (unknown origin) assessed as residual activity at 100 nM by KINOMEscan analysis relative to control
[12] = system: Phosphatidylinositol 4,5-bisphosphate 3-kinase catalytic subunit alpha isoform (Homo sapiens), P42336 [Q546K]; test: Inhibition of PIK3CA Q546K mutant (unknown origin) assessed as residual activity at 100 nM by KINOMEscan analysis relative to control
[13] = molecular target: T2, cGMP-dependent protein kinase 2 (Homo sapiens) (UniProt Q13237); test: Inhibition of PRKG2 (unknown origin) assessed as residual activity at 100 nM by KINOMEscan analysis relative to control
T2 sequence (whole entry): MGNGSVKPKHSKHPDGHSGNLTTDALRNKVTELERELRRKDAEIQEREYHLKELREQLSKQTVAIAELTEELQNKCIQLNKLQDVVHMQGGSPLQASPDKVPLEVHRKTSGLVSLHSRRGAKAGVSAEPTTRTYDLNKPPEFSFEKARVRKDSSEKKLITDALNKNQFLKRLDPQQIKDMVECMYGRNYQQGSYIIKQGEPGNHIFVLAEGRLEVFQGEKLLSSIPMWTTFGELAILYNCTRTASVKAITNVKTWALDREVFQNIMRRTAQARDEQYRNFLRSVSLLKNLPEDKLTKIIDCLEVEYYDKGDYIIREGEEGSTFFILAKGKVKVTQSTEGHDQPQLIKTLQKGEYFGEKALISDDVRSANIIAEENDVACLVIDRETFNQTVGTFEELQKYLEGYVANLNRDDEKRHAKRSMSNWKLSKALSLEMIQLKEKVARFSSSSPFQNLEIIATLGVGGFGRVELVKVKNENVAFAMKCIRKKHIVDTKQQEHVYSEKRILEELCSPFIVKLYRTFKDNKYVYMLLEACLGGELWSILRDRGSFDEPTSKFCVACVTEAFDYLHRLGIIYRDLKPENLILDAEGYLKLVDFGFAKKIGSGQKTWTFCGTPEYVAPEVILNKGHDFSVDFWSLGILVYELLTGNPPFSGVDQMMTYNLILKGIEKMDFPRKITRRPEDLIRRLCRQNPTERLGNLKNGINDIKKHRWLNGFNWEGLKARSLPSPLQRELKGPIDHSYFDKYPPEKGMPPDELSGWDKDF

[14] = molecular target: Tyrosine-protein kinase JAK1 (Homo sapiens) (UniProt P23458); test: Inhibition of JAK1 JH1 catalytic domain (unknown origin) assessed as residual activity at 100 nM by KINOMEscan analysis relative to control
[15] = system: K562; test: Effect on total ERK level in human K562 cells incubated for 60 mins by HTRF analysis; format: functional, cell-based
In short: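 K-562 cells (wild-type KRAS) were sourced from ATCC. Cells were incubated with compound for 60 min, and total ERK was quantified alongside pERK.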

Chain of Fibroblast growth factor receptor 2 (Homo sapiens) (P21802 22-821 limits assumed): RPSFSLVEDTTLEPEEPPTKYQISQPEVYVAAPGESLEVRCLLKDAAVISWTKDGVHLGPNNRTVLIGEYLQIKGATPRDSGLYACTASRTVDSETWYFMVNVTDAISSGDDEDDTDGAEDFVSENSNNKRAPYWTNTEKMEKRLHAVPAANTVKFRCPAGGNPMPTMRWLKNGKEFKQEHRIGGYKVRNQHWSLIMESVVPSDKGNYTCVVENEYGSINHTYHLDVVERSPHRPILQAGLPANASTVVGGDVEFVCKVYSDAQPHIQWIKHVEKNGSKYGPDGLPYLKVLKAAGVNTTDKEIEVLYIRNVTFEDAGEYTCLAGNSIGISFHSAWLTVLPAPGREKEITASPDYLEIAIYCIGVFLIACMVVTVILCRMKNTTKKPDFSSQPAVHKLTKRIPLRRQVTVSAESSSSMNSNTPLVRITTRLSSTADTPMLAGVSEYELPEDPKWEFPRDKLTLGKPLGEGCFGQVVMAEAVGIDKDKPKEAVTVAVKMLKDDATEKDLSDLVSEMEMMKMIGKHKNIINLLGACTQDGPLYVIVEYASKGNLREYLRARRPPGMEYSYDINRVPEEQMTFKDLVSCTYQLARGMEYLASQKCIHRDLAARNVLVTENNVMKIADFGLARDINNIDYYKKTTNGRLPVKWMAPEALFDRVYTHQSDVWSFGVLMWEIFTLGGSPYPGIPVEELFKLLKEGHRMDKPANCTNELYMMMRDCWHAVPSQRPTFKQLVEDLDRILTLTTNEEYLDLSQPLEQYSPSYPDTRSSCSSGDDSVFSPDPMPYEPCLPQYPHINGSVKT
Chain of Receptor-type tyrosine-protein kinase FLT3 (Homo sapiens), P36888 [UNDEFINED MUTATION] (P36888 whole entry, looked up, stated change not applied): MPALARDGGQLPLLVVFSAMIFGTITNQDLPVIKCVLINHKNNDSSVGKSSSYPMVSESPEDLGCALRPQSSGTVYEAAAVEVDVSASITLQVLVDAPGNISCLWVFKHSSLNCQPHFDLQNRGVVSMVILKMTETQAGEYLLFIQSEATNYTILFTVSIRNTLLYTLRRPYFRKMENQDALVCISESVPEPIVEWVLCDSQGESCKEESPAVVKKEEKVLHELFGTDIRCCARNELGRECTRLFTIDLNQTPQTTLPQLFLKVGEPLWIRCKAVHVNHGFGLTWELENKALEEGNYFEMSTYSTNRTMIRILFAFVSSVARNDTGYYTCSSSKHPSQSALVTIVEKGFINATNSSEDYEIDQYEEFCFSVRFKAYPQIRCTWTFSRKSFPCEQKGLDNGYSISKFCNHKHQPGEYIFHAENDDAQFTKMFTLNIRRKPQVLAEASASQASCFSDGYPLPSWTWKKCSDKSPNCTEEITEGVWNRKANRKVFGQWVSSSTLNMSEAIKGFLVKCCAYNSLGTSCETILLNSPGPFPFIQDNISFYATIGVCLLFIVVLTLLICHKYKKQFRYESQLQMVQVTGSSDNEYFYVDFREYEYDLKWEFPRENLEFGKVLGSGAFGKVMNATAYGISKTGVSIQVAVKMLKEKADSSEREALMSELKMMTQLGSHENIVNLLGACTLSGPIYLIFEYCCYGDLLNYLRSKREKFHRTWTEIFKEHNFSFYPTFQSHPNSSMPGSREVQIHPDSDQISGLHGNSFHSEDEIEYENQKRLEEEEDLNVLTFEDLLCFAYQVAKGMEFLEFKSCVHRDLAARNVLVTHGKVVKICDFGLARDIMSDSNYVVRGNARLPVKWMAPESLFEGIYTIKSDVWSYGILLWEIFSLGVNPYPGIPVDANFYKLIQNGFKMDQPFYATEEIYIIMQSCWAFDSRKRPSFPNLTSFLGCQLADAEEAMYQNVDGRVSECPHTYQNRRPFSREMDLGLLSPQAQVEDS
Chain of Epidermal growth factor receptor (Homo sapiens), P00533 [UNDEFINED MUTATION] (P00533 whole entry, looked up, stated change not applied, canonical isoform): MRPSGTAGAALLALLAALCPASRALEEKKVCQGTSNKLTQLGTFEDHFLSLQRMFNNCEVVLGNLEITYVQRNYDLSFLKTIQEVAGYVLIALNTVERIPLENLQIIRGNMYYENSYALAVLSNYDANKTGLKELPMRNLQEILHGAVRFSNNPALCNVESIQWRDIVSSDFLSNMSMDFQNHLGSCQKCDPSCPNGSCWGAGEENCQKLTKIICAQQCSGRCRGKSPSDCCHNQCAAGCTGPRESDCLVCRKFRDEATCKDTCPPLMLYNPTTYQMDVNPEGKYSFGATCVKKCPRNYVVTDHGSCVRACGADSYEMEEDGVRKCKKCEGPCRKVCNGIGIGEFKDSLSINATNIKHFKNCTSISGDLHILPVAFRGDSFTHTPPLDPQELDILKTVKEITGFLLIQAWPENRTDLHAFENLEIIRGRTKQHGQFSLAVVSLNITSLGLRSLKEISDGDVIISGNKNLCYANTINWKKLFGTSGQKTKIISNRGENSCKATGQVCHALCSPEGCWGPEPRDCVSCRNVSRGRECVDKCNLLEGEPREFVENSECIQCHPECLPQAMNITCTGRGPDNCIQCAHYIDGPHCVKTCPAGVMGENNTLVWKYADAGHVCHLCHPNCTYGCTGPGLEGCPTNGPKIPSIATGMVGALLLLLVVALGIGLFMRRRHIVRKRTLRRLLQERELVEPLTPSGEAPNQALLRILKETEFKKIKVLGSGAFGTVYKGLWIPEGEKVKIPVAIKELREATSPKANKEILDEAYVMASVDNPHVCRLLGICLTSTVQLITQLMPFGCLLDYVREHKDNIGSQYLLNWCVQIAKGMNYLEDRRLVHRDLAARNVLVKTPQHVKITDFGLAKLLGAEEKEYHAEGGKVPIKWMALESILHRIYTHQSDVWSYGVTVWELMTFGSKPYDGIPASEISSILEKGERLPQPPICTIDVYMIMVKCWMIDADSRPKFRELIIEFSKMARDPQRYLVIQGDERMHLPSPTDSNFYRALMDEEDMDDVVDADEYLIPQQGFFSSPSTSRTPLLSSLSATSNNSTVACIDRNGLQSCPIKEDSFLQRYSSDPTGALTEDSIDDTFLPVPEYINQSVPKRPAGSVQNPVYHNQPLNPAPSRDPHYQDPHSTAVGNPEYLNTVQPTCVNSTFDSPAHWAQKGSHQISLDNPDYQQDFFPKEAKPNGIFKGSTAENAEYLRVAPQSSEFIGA
Chain of Casein kinase I isoform gamma-3 (Homo sapiens) (Q9Y6M4 whole entry, looked up, canonical isoform): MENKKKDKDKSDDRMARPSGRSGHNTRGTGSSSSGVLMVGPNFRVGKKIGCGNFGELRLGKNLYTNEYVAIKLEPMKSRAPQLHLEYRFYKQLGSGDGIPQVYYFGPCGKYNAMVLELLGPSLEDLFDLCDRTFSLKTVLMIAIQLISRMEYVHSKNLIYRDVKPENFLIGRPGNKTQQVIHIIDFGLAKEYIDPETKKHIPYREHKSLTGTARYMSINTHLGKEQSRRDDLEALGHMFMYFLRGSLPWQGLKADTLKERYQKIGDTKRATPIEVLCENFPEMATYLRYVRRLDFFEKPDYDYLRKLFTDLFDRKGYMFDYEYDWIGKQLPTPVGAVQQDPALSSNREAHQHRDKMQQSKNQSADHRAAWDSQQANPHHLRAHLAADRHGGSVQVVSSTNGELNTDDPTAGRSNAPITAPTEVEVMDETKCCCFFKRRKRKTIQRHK
Chain of Cyclin-dependent kinase 14 (Homo sapiens) (O94921 whole entry): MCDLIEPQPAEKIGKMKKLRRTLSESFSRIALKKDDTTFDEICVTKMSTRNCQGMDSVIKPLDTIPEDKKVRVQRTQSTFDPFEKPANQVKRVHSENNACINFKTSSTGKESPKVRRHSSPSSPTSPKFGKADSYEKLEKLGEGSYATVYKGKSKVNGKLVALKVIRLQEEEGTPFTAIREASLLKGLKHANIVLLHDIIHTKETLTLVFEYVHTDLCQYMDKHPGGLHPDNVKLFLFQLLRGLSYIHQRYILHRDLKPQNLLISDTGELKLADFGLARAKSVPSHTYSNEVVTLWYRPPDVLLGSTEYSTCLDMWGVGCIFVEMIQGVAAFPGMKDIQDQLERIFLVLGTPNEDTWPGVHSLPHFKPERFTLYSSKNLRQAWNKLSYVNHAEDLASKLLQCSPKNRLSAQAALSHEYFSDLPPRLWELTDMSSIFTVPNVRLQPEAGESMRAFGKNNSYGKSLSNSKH
Chain of Phosphatidylinositol 4,5-bisphosphate 3-kinase catalytic subunit alpha isoform (Homo sapiens), P42336 [Q546K] (P42336 whole entry Q546K, canonical isoform): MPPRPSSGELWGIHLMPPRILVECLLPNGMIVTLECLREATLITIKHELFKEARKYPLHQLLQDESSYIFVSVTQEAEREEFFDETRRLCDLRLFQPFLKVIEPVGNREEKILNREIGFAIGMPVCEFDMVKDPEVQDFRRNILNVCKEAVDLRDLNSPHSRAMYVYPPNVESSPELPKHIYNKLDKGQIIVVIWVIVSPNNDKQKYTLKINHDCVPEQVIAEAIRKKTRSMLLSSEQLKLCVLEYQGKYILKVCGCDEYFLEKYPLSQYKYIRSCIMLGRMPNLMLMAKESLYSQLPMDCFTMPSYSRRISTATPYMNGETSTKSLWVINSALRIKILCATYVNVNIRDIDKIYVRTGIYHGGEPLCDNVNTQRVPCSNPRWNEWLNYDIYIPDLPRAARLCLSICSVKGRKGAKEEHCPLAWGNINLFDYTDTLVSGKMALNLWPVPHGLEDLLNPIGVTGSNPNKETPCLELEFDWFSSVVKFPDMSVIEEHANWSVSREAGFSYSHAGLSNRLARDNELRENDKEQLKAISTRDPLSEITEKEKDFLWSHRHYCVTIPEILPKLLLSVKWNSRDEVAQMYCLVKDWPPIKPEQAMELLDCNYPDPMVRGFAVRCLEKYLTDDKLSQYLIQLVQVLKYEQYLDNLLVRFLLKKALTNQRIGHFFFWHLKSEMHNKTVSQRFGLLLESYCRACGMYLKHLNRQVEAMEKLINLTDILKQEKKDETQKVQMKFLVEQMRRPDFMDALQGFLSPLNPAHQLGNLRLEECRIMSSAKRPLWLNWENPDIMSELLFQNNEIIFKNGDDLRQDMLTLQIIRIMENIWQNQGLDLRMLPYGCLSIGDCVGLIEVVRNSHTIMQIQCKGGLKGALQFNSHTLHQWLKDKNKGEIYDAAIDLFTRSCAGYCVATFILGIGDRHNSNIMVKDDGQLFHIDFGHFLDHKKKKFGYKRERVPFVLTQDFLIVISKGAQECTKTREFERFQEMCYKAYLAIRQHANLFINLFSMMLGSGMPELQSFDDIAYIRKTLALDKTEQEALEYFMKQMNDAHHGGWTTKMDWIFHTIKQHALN

COc1cc2nc(C)nc(N[C@H](C)c3cccc(-c4cn[nH]c4)c3)c2cc1OC
Activity [1]: 86%
Activity [2]: 68%

COc1cc2ncnc(N[C@H](C)c3cccc4ccccc34)c2cc1OC
Activity [3]: 94%
Activity [4]: 87%
Activity [5]: 80%
Activity [6]: 98%
Activity [7]: 87%
Activity [8]: 91%
Activity [9]: 91%
Activity [10]: 85%
Activity [11]: 90%
Activity [12]: 70%
Activity [13]: 70%
Activity [14]: 79%

CNCc1ccccc1-c1csc([C@@H](C)Nc2nc(C)nc3cc(OC)c(OC)cc23)c1 [BAY-293]
Activity [15]: inactive
